Screening data from PubChem.
Yeast eIF2B = modulators of yeast eIF2B activity; S. cerevisiae eIF2B-epsilon R284H, GCN4-lacZ luminescence; inhibition, % at 25 µM (by protocol); 27,000 compounds, 0.91% hits; AID 688;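 active = mutant luminescence inhibited past about 50% while wild type luminescence and mutant growth stay under set limits, limit read from the data; inconclusive = mutant versus wild type luminescence inhibition gap past a set limit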
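Material – yeast eIF2B-epsilon R284H mutant carrying GCN4–beta-galactosidase fusion · Medium – YPD yeast growth medium · Compound – one concentration, 25 µM, 0.25% DMSO · Times – 16 h at 30 °C exposure · Signal – Beta-Glo luminescence plus absorbance at 595 nm · Read-out – % inhibition of reporter signal and growth versus controls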
Yeast tox = Inhibitors of S. cerevisiae growth, toxicity. S. cerevisiae wild-type growth, A595 turbidity, 16 h. growth inhibition, % at 25 µM (by protocol). 30,000 compounds, 0.3% hits. AID 685;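 active = mutant and wild-type yeast strains alike exhibit over 30% growth inhibition; inconclusive = a strain exceeds 50% while the second remains under 30%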;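 also: 0% = untreated cell controls and 100% = YPD media blanks without cells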
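System – wild-type and eIF2Bepsilon-R284H mutant S. cerevisiae, screened separately · Measured by – absorbance at 595 nm (turbidity) · Timing – 16 h compound exposure during growth at 30 °C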
Active calls of the source: *; ? = inconclusive; / = no result given. Rows were chosen to be rich in hits. Some 1.1% of all compounds tested hit in one or more screens of this group.

SMILES	Yeast eIF2B	Yeast tox
c1ccc(-n2nnnc2-c2cnc(-c3cccnc3)nc2-c2cccs2)cc1	/	13
COc1ccc(C(=O)COC(=O)CN2C(=O)NC(C)(C)C2=O)cc1OC	60*	-6
Cc1ccc(-c2cc3nc(-c4ccccc4)cc(N4CCOCC4)n3n2)cc1	/	-30
CCOc1ccc(OCCOc2ncnc3ccccc23)cc1	-21	-3
N/C(=N\OC(=O)c1ccccc1Cl)c1cccnc1	31	6
CCc1nc(N2CCOCC2)c(C#N)c2c1CCCC2	-3	10
CCOC(=O)/C=c1\sc2n(c1=O)CCN=2	38	-14
CCS(=O)(=O)N1CCCC(C(=O)NCc2cccc(OC)c2)C1 (stereo unspecified)	-2	1
Cc1ccc(-c2nc3cc(C)ccc3o2)cc1	15	2
O=S(=O)(NC1CCCCC1)c1ccc(Cl)s1	14	4
CCOCCCNC(=O)C1CCN(c2cc(C)nc3c(-c4ccc(OC)c(OC)c4)c(C)nn23)CC1	63*	-12
CN(C)c1nc(N(C)C)nc(N(C#N)CCOc2ccccc2)n1	50*	/
CCOC(=O)C(C)CC(C)C(=O)N1CCOCCOCCN(C(=O)C(C)CC(C)C(=O)OCC)CCOCC1 (stereo unspecified)	9	21
O=C(CSc1n[nH]c(=O)n1C1CC1)Nc1cc(Cl)ccc1Oc1ccccc1	-38	9
Cc1cccc(Cn2cnc3c(nnn3Cc3ccc(Cl)cc3)c2=O)c1	59*	-16
Cc1ccc(CN(CC2CCCO2)C(=O)CN2C(=O)C(C(C)C)Oc3ccccc32)o1 (stereo unspecified)	59*	16
CN(C)CCNC(=O)COc1cccc(Cl)c1	18	17
CCOC(=O)N1CCN(C(=O)c2ccc(NC(=O)CC)cc2)CC1	14	7
Cc1cc(OCC(F)(F)C(F)(F)C(F)(F)C(F)F)nc(N)n1	20	17
CCOC(=O)C1CCCN(c2nc(C)nc3c2oc2ccccc23)C1 (stereo unspecified)	12	-1
O=C(NC1CCCCC1)C(c1ccc(F)cc1)N(Cc1ccc2c(c1)OCO2)C(=O)c1cnsn1 (stereo unspecified)	-31	/
Clc1ccc(NC2=NCCCCC2)cc1	13	2
NC(=O)CSC1=Nc2ccccc2C2=NC(CC(=O)NCc3cccs3)C(=O)N12 (stereo unspecified)	52*	10
C=CCNc1nnc(SC2CC(=O)N(c3ccc(OCCC)cc3)C2=O)s1 (stereo unspecified)	2	60*
Cc1ccc2nc(/C(C#N)=C\c3ccc(N4CCOCC4)o3)[nH]c2c1	65*	/
SMILES	Yeast eIF2B	Yeast tox
Cc1cc2n(n1)SC(Nc1ccccc1)N2 (stereo unspecified)	55*	/
COC(=O)c1ccc2c(=O)n(CCCCCC(=O)NCc3ccccn3)c(=O)[nH]c2c1	16	13
O=C(O)CC(c1ccc(Cl)cc1)n1cccc1 (stereo unspecified)	23	19
C#CCOc1ccc(Br)cc1/C=N/O	13	23
CCn1c(CNc2nc3ccccc3n2C(C)C)nc2ccccc21	53*	8
Brc1cnc(N2CCOCC2)nc1N1CCCCC1	30	9
C/C(=C\C(=O)c1ccccc1)Nc1ccc(O)cc1	20	15
CC(O)/C=C/c1ccc2ccccc2n1 (stereo unspecified)	37	31*
CC(=O)Nc1ccc(OCC(O)Cn2nc(C)c(Br)c2C)cc1 (stereo unspecified)	-24	11
CCOC(=O)CSc1nc2ccccc2n1CC(=O)NC(C)(C)C	18	15
C=CCn1c(SCc2nc3ccccc3[nH]2)nnc1-c1ccc(OC)cc1	-40	-10
CCOC(=O)N1CCN(C(=O)CC(C(=O)N2CCc3ccccc32)n2ccnc2)CC1 (stereo unspecified)	0	13
CN1C(=O)N(C)C2(c3ccccc3)N(C)C(=O)NC12c1ccccc1 (stereo unspecified)	9	-14
Cc1cc2c(cc1C)CSC(c1ccccc1O)SC2	/	81*
CCS(=O)(=O)N1CCCC(C(=O)NCCN(C)Cc2ccccc2)C1 (stereo unspecified)	62*	11
O=C(Nc1cc2c(cc1Br)OCCO2)c1ccco1	-20	19
CC(=O)Nc1ccc(NC(=O)Oc2ccccc2)cc1	9	-11
CCOc1cc(-c2nc(-c3ccc(C)nc3OCC)no2)cc(OCC)c1OCC	56*	/
COc1ccc(OC)c(N2C(=O)CC(C(C)c3ccccc3)C2=O)c1 (stereo unspecified)	-32	25
CN(CCC(=O)Nc1ccc(Br)cc1)Cc1ccccc1	/	3
O=C(c1ccccc1)N1CCN(C(=O)c2ccncc2)CC1	51*	16
Cc1cc(NC(=O)COC(=O)C(Cc2ccccc2)NC(=O)c2ccco2)no1 (stereo unspecified)	20	13
Clc1cccc(-c2nn3c(COc4ccccc4)nnc3s2)c1	56*	3
CCCCN(CC)Cc1ccc(CNC(=O)Nc2ccc(OCC)cc2)o1	21	19
CC(C)(C)C(=O)C(Cc1ccccc1)n1cncn1 (stereo unspecified)	26	62*
